According to ChEMBL document CHEMBL4043093, “2-Oxo-3, 4-dihydropyrimido[4, 5-d]pyrimidinyl derivatives as new irreversible pan fibroblast growth factor receptor (FGFR) inhibitors” (Eur J Med Chem, 2017):

How the values were obtained:
[1] = target: Rho-associated protein kinase 2 (Homo sapiens) (UniProt O75116); experiment: Inhibition of wild-type human partial length ROCK2 (M1 to T431 residues) expressed in HEK293 cells assessed as residual activity at 1000 nM after 30 mins by Kinomescan method relative to control; type: cell-based
Rho-associated protein kinase 2 (Homo sapiens), sequence (O75116 whole entry, looked up, the tested form may be a part): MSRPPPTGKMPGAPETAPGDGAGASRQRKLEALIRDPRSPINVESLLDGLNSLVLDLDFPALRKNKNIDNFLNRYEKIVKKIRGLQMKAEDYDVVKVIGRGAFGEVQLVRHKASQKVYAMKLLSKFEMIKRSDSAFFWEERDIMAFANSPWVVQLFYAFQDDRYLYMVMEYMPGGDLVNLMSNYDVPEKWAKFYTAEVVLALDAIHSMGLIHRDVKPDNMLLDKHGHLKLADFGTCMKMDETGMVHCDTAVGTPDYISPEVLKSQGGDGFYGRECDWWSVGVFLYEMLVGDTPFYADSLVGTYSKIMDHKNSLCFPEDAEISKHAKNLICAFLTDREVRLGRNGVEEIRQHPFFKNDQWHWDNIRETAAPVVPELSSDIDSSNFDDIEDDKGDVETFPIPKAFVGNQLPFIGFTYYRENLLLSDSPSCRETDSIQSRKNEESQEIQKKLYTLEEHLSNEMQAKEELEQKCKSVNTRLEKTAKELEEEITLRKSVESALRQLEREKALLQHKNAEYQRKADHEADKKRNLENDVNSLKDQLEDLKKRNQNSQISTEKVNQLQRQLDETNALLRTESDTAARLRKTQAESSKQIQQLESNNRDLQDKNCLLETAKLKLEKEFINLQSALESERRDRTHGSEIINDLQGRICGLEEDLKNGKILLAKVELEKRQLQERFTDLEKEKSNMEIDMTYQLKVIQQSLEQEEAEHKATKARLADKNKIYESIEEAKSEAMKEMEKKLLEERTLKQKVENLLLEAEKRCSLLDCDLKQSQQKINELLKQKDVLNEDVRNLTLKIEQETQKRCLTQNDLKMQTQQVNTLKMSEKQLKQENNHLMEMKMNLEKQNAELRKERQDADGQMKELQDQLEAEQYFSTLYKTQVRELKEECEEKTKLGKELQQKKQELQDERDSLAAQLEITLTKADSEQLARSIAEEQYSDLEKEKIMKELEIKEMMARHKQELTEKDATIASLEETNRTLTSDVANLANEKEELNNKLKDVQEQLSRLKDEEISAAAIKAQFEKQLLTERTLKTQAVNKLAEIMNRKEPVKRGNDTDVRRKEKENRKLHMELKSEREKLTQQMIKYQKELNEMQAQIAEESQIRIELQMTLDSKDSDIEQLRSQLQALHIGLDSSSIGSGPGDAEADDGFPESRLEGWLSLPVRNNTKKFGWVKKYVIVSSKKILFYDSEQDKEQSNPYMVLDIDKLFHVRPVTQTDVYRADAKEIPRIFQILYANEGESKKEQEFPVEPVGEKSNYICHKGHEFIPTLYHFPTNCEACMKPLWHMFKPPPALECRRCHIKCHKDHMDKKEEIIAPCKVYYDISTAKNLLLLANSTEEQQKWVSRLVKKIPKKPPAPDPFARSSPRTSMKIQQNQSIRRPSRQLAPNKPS

[2] = target: Macrophage colony-stimulating factor 1 receptor (Homo sapiens) (UniProt P07333); experiment: Inhibition of wild-type human partial length autoinhibited CSF1R (Y538 to S939 residues) expressed in HEK293 cells assessed as residual activity at 1000 nM after 30 mins by Kinomescan method relative to control; type: cell-based
Macrophage colony-stimulating factor 1 receptor (Homo sapiens), sequence (P07333 whole entry, the tested form may be a part): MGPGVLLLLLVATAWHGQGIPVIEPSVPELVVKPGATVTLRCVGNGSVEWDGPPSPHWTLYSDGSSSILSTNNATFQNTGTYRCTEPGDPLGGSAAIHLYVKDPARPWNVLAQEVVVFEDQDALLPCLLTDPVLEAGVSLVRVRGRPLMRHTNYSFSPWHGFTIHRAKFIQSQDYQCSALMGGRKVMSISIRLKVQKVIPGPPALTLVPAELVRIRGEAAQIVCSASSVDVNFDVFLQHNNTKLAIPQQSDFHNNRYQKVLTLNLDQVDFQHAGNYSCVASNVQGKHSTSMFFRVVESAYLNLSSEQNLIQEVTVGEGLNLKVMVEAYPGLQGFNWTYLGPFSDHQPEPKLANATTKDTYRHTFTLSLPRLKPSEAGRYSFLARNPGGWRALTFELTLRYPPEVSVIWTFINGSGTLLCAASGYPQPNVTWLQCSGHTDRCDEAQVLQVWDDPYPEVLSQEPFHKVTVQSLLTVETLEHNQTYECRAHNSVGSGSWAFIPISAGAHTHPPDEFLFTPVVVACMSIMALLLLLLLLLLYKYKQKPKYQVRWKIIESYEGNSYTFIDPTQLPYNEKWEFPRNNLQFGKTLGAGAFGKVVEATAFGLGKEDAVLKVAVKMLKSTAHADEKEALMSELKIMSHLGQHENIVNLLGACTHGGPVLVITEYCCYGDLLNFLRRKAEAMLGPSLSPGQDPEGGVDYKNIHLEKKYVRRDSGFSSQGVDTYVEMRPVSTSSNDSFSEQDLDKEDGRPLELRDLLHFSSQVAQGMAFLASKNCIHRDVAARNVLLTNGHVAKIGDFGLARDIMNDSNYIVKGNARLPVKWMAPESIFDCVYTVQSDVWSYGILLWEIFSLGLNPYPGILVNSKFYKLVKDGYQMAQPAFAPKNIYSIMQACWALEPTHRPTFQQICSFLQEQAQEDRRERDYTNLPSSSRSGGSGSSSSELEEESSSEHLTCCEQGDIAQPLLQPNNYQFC

[3] = target: Homeodomain-interacting protein kinase 4 (Homo sapiens) (UniProt Q8NE63); experiment: Inhibition of wild-type human partial length HIPK4 (M1 to V384 residues) expressed in Escherichia coli BL21 assessed as residual activity at 1000 nM after 30 mins by Kinomescan method relative to control
[4] = target: Ribosomal protein S6 kinase alpha-6 (Homo sapiens) (UniProt Q9UK32); experiment: Inhibition of wild-type human partial length C-terminal RSK4 kinase domain 2 (I401 to Y711 residues) expressed in Escherichia coli BL21 assessed as residual activity at 1000 nM after 30 mins by Kinomescan method relative to control
[5] = target: Ribosomal protein S6 kinase alpha-3 (Homo sapiens) (UniProt P51812); experiment: Inhibition of wild-type human partial length C-terminal RSK3 kinase domain 2 (V403 to K700 residues) expressed in Escherichia coli BL21 assessed as residual activity at 1000 nM after 30 mins by Kinomescan method relative to control
Ribosomal protein S6 kinase alpha-3 (Homo sapiens), sequence (P51812 whole entry, the tested form may be a part): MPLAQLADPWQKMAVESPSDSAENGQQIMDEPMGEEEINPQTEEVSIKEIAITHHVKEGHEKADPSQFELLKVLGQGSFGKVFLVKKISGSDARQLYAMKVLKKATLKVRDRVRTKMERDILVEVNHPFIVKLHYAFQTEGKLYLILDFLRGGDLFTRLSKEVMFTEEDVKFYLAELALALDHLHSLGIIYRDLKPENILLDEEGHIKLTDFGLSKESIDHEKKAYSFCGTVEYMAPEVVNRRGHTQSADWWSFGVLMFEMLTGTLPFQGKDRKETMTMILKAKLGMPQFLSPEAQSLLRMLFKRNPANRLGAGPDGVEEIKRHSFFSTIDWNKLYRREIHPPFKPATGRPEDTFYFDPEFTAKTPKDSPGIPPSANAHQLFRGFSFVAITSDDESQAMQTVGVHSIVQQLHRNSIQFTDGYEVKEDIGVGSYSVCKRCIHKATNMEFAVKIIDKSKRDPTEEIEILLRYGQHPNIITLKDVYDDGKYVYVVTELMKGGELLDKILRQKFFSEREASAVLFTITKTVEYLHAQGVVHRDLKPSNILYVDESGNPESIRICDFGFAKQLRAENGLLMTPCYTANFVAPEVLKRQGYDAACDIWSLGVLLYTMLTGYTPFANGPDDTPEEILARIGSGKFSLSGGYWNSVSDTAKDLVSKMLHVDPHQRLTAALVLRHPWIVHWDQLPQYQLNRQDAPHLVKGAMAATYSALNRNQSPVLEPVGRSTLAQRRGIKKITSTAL

[6] = target: Ephrin type-A receptor 8 (Homo sapiens) (UniProt P29322); experiment: Inhibition of wild-type human partial length EPHA8 (Q608 to C920 residues) expressed in Escherichia coli BL21 assessed as residual activity at 1000 nM after 30 mins by Kinomescan method relative to control
Ephrin type-A receptor 8 (Homo sapiens), sequence (P29322 whole entry, the tested form may be a part): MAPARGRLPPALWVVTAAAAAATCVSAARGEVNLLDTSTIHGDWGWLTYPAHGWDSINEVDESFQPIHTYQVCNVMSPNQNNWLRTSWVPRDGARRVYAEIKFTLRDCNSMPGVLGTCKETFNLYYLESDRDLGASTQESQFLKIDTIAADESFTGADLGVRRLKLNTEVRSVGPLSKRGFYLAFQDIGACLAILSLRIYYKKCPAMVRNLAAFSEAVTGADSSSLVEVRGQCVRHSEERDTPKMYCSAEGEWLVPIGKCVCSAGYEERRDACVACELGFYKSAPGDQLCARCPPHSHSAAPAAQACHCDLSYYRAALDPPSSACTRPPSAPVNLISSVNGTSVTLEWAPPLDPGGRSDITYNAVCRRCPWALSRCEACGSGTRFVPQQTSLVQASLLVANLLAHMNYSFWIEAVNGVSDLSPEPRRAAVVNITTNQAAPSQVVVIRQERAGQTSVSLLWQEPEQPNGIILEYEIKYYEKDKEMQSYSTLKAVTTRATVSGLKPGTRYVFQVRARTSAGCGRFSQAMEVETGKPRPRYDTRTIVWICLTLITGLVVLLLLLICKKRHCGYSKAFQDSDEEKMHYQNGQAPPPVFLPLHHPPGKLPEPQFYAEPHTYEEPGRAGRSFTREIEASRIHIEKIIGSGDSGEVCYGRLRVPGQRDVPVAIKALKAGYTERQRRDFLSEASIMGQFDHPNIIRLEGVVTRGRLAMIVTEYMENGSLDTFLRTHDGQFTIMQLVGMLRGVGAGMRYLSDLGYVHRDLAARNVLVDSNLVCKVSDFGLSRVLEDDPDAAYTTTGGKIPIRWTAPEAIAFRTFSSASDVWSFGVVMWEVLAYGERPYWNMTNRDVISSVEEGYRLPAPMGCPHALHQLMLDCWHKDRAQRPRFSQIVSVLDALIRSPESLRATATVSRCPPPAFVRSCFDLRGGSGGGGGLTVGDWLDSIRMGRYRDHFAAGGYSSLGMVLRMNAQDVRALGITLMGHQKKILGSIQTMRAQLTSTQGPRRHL

[7] = target: RAC-alpha serine/threonine-protein kinase (Homo sapiens) (UniProt P31749); experiment: Inhibition of wild-type human partial length AKT1 expressed in Escherichia coli BL21 assessed as residual activity at 1000 nM after 30 mins by Kinomescan method relative to control
[8] = system: Epidermal growth factor receptor (Homo sapiens), P00533 [G719C]; experiment: Inhibition of human partial length EGFR G719C mutant (R669 to V1011 residues) expressed in Escherichia coli BL21 assessed as residual activity at 1000 nM after 30 mins by Kinomescan method relative to control
In short: (§1)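 KINOMEscan binding panel of 456 kinases, with the test compound at a single concentration of 1 µM. Read-out is Percent Control.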

[9] = system: Receptor-type tyrosine-protein kinase FLT3 (Homo sapiens), P36888 [K663Q]; experiment: Inhibition of human partial length FLT3 K663Q mutant (V592 to Y969 residues) expressed in Escherichia coli BL21 assessed as residual activity at 1000 nM after 30 mins by Kinomescan method relative to control; in short: as §1
[10] = target: Mitogen-activated protein kinase kinase kinase kinase 1 (Homo sapiens) (UniProt Q92918); experiment: Inhibition of wild-type human full length HPK1 (M1 to R799 residues) expressed in Escherichia coli BL21 assessed as residual activity at 1000 nM after 30 mins by Kinomescan method relative to control
Mitogen-activated protein kinase kinase kinase kinase 1 (Homo sapiens), sequence (Q92918 whole entry, looked up, the tested form may be a part): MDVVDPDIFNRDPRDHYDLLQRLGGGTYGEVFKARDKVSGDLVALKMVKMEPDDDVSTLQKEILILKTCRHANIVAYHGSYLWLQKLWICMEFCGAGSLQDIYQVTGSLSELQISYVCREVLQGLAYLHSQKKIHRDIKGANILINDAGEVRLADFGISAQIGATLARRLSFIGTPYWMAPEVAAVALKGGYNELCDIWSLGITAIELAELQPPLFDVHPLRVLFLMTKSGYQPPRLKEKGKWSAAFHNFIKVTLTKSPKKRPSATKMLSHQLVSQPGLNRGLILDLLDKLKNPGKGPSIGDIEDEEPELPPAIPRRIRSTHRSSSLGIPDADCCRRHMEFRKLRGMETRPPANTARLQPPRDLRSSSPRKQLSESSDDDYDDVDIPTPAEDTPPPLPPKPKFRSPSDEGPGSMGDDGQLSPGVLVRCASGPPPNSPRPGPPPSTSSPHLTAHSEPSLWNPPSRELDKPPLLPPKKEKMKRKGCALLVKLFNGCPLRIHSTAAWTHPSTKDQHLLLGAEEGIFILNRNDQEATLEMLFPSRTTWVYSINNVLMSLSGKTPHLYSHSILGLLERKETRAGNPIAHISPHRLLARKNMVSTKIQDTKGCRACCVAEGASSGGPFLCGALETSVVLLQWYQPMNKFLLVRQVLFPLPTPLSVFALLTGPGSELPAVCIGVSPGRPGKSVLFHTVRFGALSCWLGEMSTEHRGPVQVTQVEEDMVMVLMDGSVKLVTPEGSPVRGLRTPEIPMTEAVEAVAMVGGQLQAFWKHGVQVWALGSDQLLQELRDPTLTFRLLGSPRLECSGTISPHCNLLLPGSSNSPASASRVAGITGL
In short: (§2)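 Single-concentration screen at 1 µM across a 456-kinase KINOMEscan panel. The read-out is Percent Control for each kinase.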

[11] = target: MAP/microtubule affinity-regulating kinase 4 (Homo sapiens) (UniProt Q96L34); experiment: Inhibition of wild-type human partial length MARK4 (K29 to G340 residues) expressed in Escherichia coli BL21 assessed as residual activity at 1000 nM after 30 mins by Kinomescan method relative to control
[12] = target: Wee1-like protein kinase 2 (Homo sapiens) (UniProt P0C1S8); experiment: Inhibition of wild-type human partial length WEE2 (M204 to K492 residues) expressed in Escherichia coli BL21 assessed as residual activity at 1000 nM after 30 mins by Kinomescan method relative to control
[13] = system: Tyrosine-protein kinase ABL1 (Homo sapiens), P00519 [H396P]; experiment: Inhibition of human non-phosphorylated ABL1 H396P mutant (S229 to K512 residues) expressed in HEK293 cells assessed as residual activity at 1000 nM after 30 mins by Kinomescan method relative to control; type: cell-based; in short: as §1
[14] = target: Leukocyte tyrosine kinase receptor (Homo sapiens) (UniProt P29376); experiment: Inhibition of wild-type human partial length LTK (P422 to S744 residues) expressed in Escherichia coli BL21 assessed as residual activity at 1000 nM after 30 mins by Kinomescan method relative to control
[15] = target: Mitogen-activated protein kinase kinase kinase 20 (Homo sapiens) (UniProt Q9NYL2); experiment: Inhibition of wild-type human partial length ZAK (M1 to L331 residues) expressed in Escherichia coli BL21 assessed as residual activity at 1000 nM after 30 mins by Kinomescan method relative to control
[16] = target: Dual specificity tyrosine-phosphorylation-regulated kinase 2 (Homo sapiens) (UniProt Q92630); experiment: Inhibition of wild-type human full length DYRK2 (M1 to S528 residues) expressed in HEK293 cells assessed as residual activity at 1000 nM after 30 mins by Kinomescan method relative to control; type: cell-based; in short: as §2
[17] = target: Cyclin-dependent kinase 17 (Homo sapiens) (UniProt Q00537); experiment: Inhibition of wild-type human full length PCTK2 (M1 to F523 residues) expressed in Escherichia coli BL21 assessed as residual activity at 1000 nM after 30 mins by Kinomescan method relative to control; in short: as §2
[18] = target: Phosphatidylinositol 4,5-bisphosphate 3-kinase catalytic subunit alpha isoform (Homo sapiens) (UniProt P42336); experiment: Inhibition of wild-type human partial length PIK3CA (R108 to N1068 residues) expressed in HEK293 cells assessed as residual activity at 1000 nM after 30 mins by Kinomescan method relative to control; type: cell-based
[19] = target: Calcium/calmodulin-dependent protein kinase type 1 (Homo sapiens) (UniProt Q14012); experiment: Inhibition of wild-type human full length CAMK1 (M1 to L370 residues) expressed in Escherichia coli BL21 assessed as residual activity at 1000 nM after 30 mins by Kinomescan method relative to control
In short: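 Single-point screen at a fixed 1 µM, run within a 456-kinase DiscoveRx KINOMEscan panel. Each kinase's read-out is Percent Control, i.e. signal relative to a control without compound. Hits were scored by a Percent Control < 35 cut-off, and an S(35) selectivity score was calculated across the non-mutant kinases.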

[20] = target: Serine/threonine-protein kinase 3 (Homo sapiens) (UniProt Q13188); experiment: Inhibition of wild-type human partial length MST2 (D17 to E318 residues) expressed in Escherichia coli BL21 assessed as residual activity at 1000 nM after 30 mins by Kinomescan method relative to control
[21] = target: G protein-coupled receptor kinase 3 (Homo sapiens) (UniProt P35626); experiment: Inhibition of wild-type human full length GRK3 (M1 to L688 residues) expressed in HEK293 cells assessed as residual activity at 1000 nM after 30 mins by Kinomescan method relative to control; type: cell-based; in short: as §2

SMILES: COc1cc(OC)c(Cl)c(N2Cc3cnc(Nc4ccc(F)cc4)nc3N(C3CCN(C(=O)/C=C/CN(C)C)CC3)C2=O)c1Cl
- Activity [1]: 100%
- Activity [2]: 74%
- Activity [3]: 99%
- Activity [4]: 94%
- Activity [5]: 88%
- Activity [6]: 100%
- Activity [7]: 88%
- Activity [8]: 87%
- Activity [9]: 100%
- Activity [10]: 32%
- Activity [11]: 87%
- Activity [12]: 99%
- Activity [13]: 31%
- Activity [14]: 95%
- Activity [15]: 98%
- Activity [16]: 100%
- Activity [17]: 90%
- Activity [18]: 100%
- Activity [19]: 100%
- Activity [20]: 64%
- Activity [21]: 100%
